From ChEMBL document CHEMBL1641503, “5-Non-amino aromatic substituted naphthalimides as potential antitumor agents: Synthesis via Suzuki reaction, antiproliferative activity, and DNA-binding behavior” (Bioorg Med Chem, 2011)
The source made the active and inactive calls. No cut-off for these calls is given here.

Key:
HeLa = assay: Antiproliferative activity against human HeLa cells after 48 hrs by MTT assay; assay type: functional, cell-based
Outline: (§1)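 Cells seeded at 2.5 × 10⁴/well in 1640 complete medium, 37 °C, 5% CO₂, 24 h; compounds added at 100 to 0.01 µM for 48 h; D-Hank's buffer negative control. Cells washed twice with PBS, MTT (0.5 g/L in PBS, in complete medium) 4 h, DMSO to dissolve; absorbance at 492 nm (reference 630 nm). At least three experiments; mean percentage absorbance plotted against concentration.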

[1] = Antiproliferative activity against mouse P388D1 cells after 48 hrs by MTT assay; assay type: functional, cell-based; settings: P388D1, 48 h; outline: as §1
Calf thymus DNA [2] = assay: Binding affinity to calf thymus DNA by fluorescence assay; assay type: nucleic-acid assay; settings: Bos taurus
Outline: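 CT-DNA held at 50 µM with compound 1 to 25 µM in Tris–HCl (30 mM, pH 7.5); compound without DNA as control. Solutions ultrasonically shaken 1 day at 25 °C in the dark. Fluorescence read at 350 nm excitation. Scatchard binding constant K_b derived from quenching (F0 vs F1) via Scatchard plot.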

Calf thymus DNA [3] = assay: Binding affinity to calf thymus DNA at 10 uM by circular dichroism assay; assay type: nucleic-acid assay; settings: Bos taurus
Outline: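 CD spectra of CT-DNA (100 µM) with compound at 10 µM in Tris–HCl buffer (pH 7.0), 1-cm quartz cell, 200–600 nm; buffer spectrum subtracted.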

Calf thymus DNA [4] = assay: Binding affinity to calf thymus DNA assessed as increase of viscosity of DNA solution at 100 uM; assay type: nucleic-acid assay; settings: Bos taurus
Outline: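 Ubbelohde viscometry at 25 ± 0.1 °C. CT-DNA 100 µM in Tris–HCl (30 mM, pH 7.5), kept at 4 °C overnight, sonicated 10 min, filtered 0.45 µm. Flow time measured three times per sample and averaged, corrected for buffer. (η/η0)^1/3 plotted versus compound/DNA ratio.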

Structure (SMILES)	IC50 (HeLa)	IC50 [1]	Kb (Calf thymus DNA [2])	Activity (Calf thymus DNA [3])	Activity (Calf thymus DNA [4])
CN(C)CCN1C(=O)c2cccc3cc(-c4ccc(F)c(F)c4)cc(c23)C1=O	5300 nM	980 nM	12.8 ×10⁵ /M		
CN(C)CCN1C(=O)c2cccc3cc(N)cc(c23)C1=O [AMONAFIDE]	6020 nM	680 nM	1.05 ×10⁵ /M		
CN(C)CCN1C(=O)c2cccc3cc(-c4ccc(F)cc4)cc(c23)C1=O			12.4 ×10⁵ /M		
CN(C)CCN1C(=O)c2cccc3cc(-c4cccs4)cc(c23)C1=O	3100 nM	680 nM	13.2 ×10⁵ /M	Active	Active
CN(C)CCN1C(=O)c2cccc3cc(-c4cccc([N+](=O)[O-])c4)cc(c23)C1=O	4700 nM	380 nM	14.8 ×10⁵ /M		
CN(C)CCN1C(=O)c2cccc3cc(-c4ccccc4)cc(c23)C1=O	5700 nM	680 nM	10.8 ×10⁵ /M	Active	Active
CN(C)CCN1C(=O)c2cccc3cc(-c4ccc(C(F)(F)F)cc4)cc(c23)C1=O			11.8 ×10⁵ /M		
Cc1ccc(-c2cc3c4c(cccc4c2)C(=O)N(CCN(C)C)C3=O)cc1	45800 nM	2190 nM	10.8 ×10⁵ /M		
